Reference: ChEMBL document CHEMBL1629492 (Eur J Med Chem, 2010)
pKi: −log10 of the molar value.

Legend:
Rattus norvegicus [1] = organism: Rattus norvegicus; assay: Selectivity ratio of EC50 for alpha1A adrenoceptor in Wistar rat vas deferens to Ki for Alpha-1B adrenoceptor in Wistar rat spleen; format: tissue-based
Rattus norvegicus [2] = organism: Rattus norvegicus; assay: Selectivity ratio of Ki for alpha1D adrenoceptor in Wistar rat thoracic aorta to Ki for Alpha-1B adrenoceptor in Wistar rat spleen; format: tissue-based
[3] = Selectivity ratio of Ki for human alpha1A adrenoceptor to Ki for human Alpha-1D adrenoceptor
Outline: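 Subtype selectivity is the antilog of the difference between pKi values, from [³H]prazosin displacement (0.1–0.4 nM, 30 min, 25 °C, pH 7.4) at cloned human α1a, α1b and α1d receptors in CHO membranes. Ki values came from IC50 via Cheng–Prusoff.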

[4] = target: T1, Alpha-1D adrenergic receptor (Rattus norvegicus, UniProt P23944); assay: Antagonist activity at Alpha-1D adrenoceptor in Wistar rat thoracic aorta assessed as noradrenaline induced contractions after 30 mins
T1 sequence (P23944 whole entry): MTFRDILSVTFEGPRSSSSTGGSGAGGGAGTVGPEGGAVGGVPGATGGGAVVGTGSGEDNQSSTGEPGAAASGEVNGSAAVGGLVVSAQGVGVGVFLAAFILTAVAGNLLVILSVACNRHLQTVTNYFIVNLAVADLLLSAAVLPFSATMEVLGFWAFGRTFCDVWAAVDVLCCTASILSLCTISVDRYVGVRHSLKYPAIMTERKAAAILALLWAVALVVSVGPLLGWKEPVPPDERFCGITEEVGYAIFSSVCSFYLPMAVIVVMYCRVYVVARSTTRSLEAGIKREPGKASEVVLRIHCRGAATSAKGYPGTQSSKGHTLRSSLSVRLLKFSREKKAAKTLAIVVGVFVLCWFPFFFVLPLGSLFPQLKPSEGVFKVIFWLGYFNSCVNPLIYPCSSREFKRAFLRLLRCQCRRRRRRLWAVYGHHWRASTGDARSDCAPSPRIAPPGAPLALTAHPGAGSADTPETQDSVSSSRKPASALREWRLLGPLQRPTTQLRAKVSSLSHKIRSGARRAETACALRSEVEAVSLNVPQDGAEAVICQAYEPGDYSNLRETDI

Rattus norvegicus [5] = organism: Rattus norvegicus; assay: Selectivity ratio of EC50 for alpha1A adrenoceptor in Wistar rat vas deferens to EC50 for Alpha-1B adrenoceptor in Wistar rat spleen; format: tissue-based
Rattus norvegicus [6] = organism: Rattus norvegicus; assay: Selectivity ratio of EC50 for alpha1D adrenoceptor in Wistar rat thoracic aorta to EC50 for Alpha-1B adrenoceptor in Wistar rat spleen; format: tissue-based
[7] = target: T2, Alpha-1D adrenergic receptor (Homo sapiens, UniProt P25100); assay: Displacement of [3H]prazosin from human Alpha-1D adrenoceptor expressed in CHO cells; format: cell-based
T2 sequence (P25100 whole entry): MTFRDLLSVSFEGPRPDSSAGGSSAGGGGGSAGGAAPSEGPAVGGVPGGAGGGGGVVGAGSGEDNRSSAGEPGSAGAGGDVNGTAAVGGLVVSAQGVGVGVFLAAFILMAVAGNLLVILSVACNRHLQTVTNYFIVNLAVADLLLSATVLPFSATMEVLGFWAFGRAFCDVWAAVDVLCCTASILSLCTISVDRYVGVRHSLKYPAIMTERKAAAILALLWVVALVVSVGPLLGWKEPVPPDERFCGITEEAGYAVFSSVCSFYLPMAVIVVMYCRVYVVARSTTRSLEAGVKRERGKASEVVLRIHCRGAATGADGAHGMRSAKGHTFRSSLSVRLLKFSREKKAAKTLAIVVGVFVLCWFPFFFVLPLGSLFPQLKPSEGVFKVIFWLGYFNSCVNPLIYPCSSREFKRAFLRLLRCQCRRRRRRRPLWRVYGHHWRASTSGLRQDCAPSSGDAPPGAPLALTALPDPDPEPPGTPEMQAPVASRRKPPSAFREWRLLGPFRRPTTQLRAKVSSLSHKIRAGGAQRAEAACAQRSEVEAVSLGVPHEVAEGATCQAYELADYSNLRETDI
Outline: (§1)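 Membranes ([…], as printed) from CHO cells stably expressing the cloned human α1d subtype were incubated with 0.1–0.4 nM [³H]prazosin and competing drug (1 pM upward) in 50 mM Tris-HCl, pH 7.4, for 30 min at 25 °C. Phentolamine defined non-specific binding. IC50 was converted to Ki by Cheng–Prusoff. Reported as pKi from 2–3 triplicate experiments.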

[8] = target: T3, Alpha-1A adrenergic receptor (Homo sapiens, UniProt P35348); assay: Displacement of [3H]prazosin from human alpha1A adrenoceptor expressed in CHO cells; format: cell-based
T3 sequence (P35348 whole entry): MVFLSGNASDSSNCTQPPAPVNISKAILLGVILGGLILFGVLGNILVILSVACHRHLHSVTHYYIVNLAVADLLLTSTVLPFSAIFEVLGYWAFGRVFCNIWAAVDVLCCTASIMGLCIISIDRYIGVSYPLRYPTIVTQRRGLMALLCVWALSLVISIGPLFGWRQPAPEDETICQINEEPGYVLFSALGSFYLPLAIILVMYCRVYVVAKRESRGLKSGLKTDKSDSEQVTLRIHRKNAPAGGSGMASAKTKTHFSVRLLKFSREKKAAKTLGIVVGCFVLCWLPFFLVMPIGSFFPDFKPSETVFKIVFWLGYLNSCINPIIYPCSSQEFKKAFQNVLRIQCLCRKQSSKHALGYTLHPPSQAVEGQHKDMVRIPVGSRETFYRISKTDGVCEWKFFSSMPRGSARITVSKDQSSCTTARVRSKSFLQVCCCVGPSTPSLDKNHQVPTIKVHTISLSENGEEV
Outline: as §1, with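 “α1a” for “α1d”, “competitor” for “competing drug”, “up to the top concentration)” for “upward)”, “Non-specific binding was” for “Phentolamine”, “with phentolamine, and incubations ended by rapid filtration.” for “non-specific binding.”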

Row | SMILES | Selectivity ratio (Rattus norvegicus [1]) | Selectivity ratio (Rattus norvegicus [2]) | Ki ratio [3] | Kb [4] | Selectivity ratio (Rattus norvegicus [5]) | Selectivity ratio (Rattus norvegicus [6]) | pKi [7] | pKi [8]
1 | COc1ccc(C[C@@H](C)NCCOc2ccccc2OCC(F)(F)F)cc1S(N)(=O)=O | 4 | 1 | 2 | 0.955 nM | 4 | 1 | 9.02 | 9.22
2 | COc1ccc(C[C@@H](C)NCCOc2ccccc2OC(C)C)cc1S(N)(=O)=O | 7 | 3 | 0.7 | 0.501 nM | 7 | 3 | 9.61 | 9.47
3 | COc1ccc(C[C@@H](C)NC[C@@H]2Oc3ccccc3O[C@@H]2C)cc1S(N)(=O)=O | 1 | 0.8 | 1 | 21.4 nM | 1 | 0.8 | 7.81 | 7.94
4 | COc1ccc(C[C@@H](C)NCCOc2ccccc2OCc2ccccc2)cc1S(N)(=O)=O | 12 | 4 | 0.9 | – | 12 | 4 | 9.49 | 9.46
5 | COc1ccc(C[C@@H](C)NC[C@H]2Oc3ccccc3O[C@H]2C)cc1S(N)(=O)=O | 1 | 0.5 | 0.9 | 60.3 nM | 1 | 0.5 | 7.76 | 7.72
